Results from ChEMBL document CHEMBL5252540, “3-Aroyl-1,4-diarylpyrroles Inhibit Chronic Myeloid Leukemia Cell Growth through an Interaction with Tubulin” (ACS Med Chem Lett, 2017).
Structures can show the parent of a compound that is named as a salt. Calls of active or inactive are those of the source. The calls are words filed in the database; no cut-off is given here.

How the values were obtained:
Tubulin = assay: Inhibition of tubulin (unknown origin) polymerization preincubated for 15 mins followed by GTP addition by turbidity based spectrophotometer analysis; format: protein-complex assay, Homo sapiens
Tubulin (Homo sapiens) = Tubulin (Homo sapiens) (UniProt P68371+Q9H4B7+P0DPH7+P68366+Q13509+Q71U36+P04350+Q3ZCM7+P07437+P68363+Q9BQE3+Q6PEY2+Q13885+Q9BVA1+Q9BUF5); assay: Inhibition of [3H]colchicine binding to tubulin (unknown origin) at 5 uM incubated for 10 mins relative to control; format: protein-complex assay
MCF7 = assay: Cytotoxicity against human MCF7 cells assessed as cell growth inhibition incubated for 3 days by trypan blue exclusion assay; format: functional, cell-based; conditions: MCF7, 72 h
Procedure, shortened: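 MCF-7 human breast carcinoma cells; growth inhibition; triplicate experiments.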

NCI/ADR-RES = assay: Cytotoxicity against human NCI/ADR-RES cells overexpressing p-glycoprotein assessed as cell growth inhibition incubated for 3 days by trypan blue exclusion assay; format: functional, cell-based; conditions: 72 h
OVCAR-8 = assay: Cytotoxicity against human OVCAR-8 cells assessed as cell growth inhibition incubated for 3 days by trypan blue exclusion assay; format: functional, cell-based; conditions: OVCAR-8, 72 h
LAMA-84 [1] = assay: Antiproliferative activity against human LAMA-84 cells overexpressing BCR/ABL assessed as cell growth inhibition
LAMA-84 [2] = assay: Antiproliferative activity against human LAMA-84 cells assessed as cell growth inhibition incubated for 48 hrs by MTT assay; conditions: LAMA-84, 48 h
KU812 cell line [3] = assay: Induction of apoptosis in human KU812 cells assessed as increase in PARP cleavage measured after 24 hrs by Western blot analysis; format: functional, cell-based
Procedure, shortened: (§1)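 KU812 cells treated for 6 h and 24 h; immunoblotting for p21Cip/WAF1 and PARP cleavage.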

HCT-116 = assay: Cytotoxicity against human HCT-116 cells assessed as cell growth inhibition incubated for 48 hrs by MTT assay; format: functional, cell-based; conditions: HCT-116, 48 h
HepG2 = assay: Cytotoxicity against human HepG2 cells assessed as cell growth inhibition incubated for 48 hrs by MTT assay; format: functional, cell-based; conditions: HepG2, 48 h
KBM5 [4] = assay: Induction of apoptosis in imatinib mesylate resistant human KBM5 cells expressing BCR/ABL-T315I mutant assessed as annexin V positive cells incubated for 48 hrs by annexin V-FITC/propidium iodide staining based flow cytometry analysis (reference value: 2.2+/-1.8%); format: functional
KBM5 [5] = assay: Potentiation of imatinib mesylate induced apoptosis in human KBM5 cells expressing wild type BCR/ABL assessed as increase in pro-apoptogenic effect at 100 nM incubated for 24 hrs by annexin V-FITC/propidium iodide staining based flow cytometry analysis; format: functional, cell-based
Procedure, shortened: (§2)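 Annexin V-FITC staining to detect early cell death after 24 h; IM given with or without 100 nM test agent; read by flow cytometry; triplicate experiments.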

KBM5 [6] = assay: Induction of apoptosis in imatinib mesylate sensitive human KBM5 cells expressing wild type BCR/ABL assessed as annexin V positive cells incubated for 48 hrs by annexin V-FITC/propidium iodide staining based flow cytometry analysis (reference value: 2.2+/-1.8%); format: functional
KU812 cell line [7] = assay: Induction of apoptosis in human KU812 cells assessed as accumulation of cells at sub-G1 phase incubated for 24 hrs by RNase/PI staining based flow cytometry analysis (reference value: 0.4+/-0.8%); format: functional
KU812 cell line [8] = assay: Antiproliferative activity against human KU812 cells expressing BCR/ABL assessed as cell growth inhibition at 12 nM incubated for 48 hrs by MTT assay relative to control; format: functional
Procedure, shortened: (§3)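 KU812 or LAMA84 CML blast-crisis cells (BCR/ABL-expressing) exposed to increasing doses for 48 h; proliferation read by MTT assay; triplicate experiments.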

KU812 cell line [9] = assay: Induction of cell cycle arrest in human KU812 cells assessed as accumulation of cells at G2/M phase incubated for 24 hrs by RNase/PI staining based flow cytometry analysis relative to control; format: functional
Procedure, shortened: (§4)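 KU812 cells treated with 100 nM versus DMSO vehicle for 2-8 h or 24 h; cell cycle distribution (G2/M, sub-G1) by flow cytometry.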

KU812 cell line [10] = assay: Induction of apoptosis in human KU812 cells assessed as upregulation of caspase-3 activation by flow cytometry; conditions: time 0-24 hrs, TDE = time-dependent effect
KBM5 [11] = assay: Potentiation of imatinib mesylate induced apoptosis in human KBM5 cells expressing BCR/ABL T315I mutant assessed as increase in pro-apoptogenic effect at 100 nM incubated for 24 hrs by annexin V-FITC/propidium iodide staining based flow cytometry analysis; format: functional, cell-based; procedure, shortened: as §2
KU812 cell line [12] = assay: Induction of apoptosis in human KU812 cells assessed as appearance of blue-to-cyan fluorescence in nucleus by Hoechst-3258 staining based analysis; format: functional, cell-based
Procedure, shortened: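 KU812 cells treated with compound versus DMSO control; nuclear morphology by Hoechst-3258 staining, blue-to-cyan fluorescence scored as apoptotic.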

LAMA-84 [13] = assay: Downregulation of E-cadherin protein level in human LAMA-84 cells at 100 nM incubated for 24 hrs by Western blot analysis; format: functional, cell-based
Procedure, shortened: (§5)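 LAMA84 cells cultured 24 h at 100 nM, alongside IM 100 nM and DMSO controls; lysates analysed by Western immunoblotting for BCR/ABL auto-activation and total E-cadherin.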

LAMA-84 [14] = assay: Downregulation of unphosphorylated beta-catenin protein expression in human LAMA-84 cells at 100 nM incubated for 24 hrs by Western blot analysis; format: functional, cell-based
LAMA-84 [15] = assay: Potentiation of imatinib mesylate induced antiproliferative activity against human LAMA-84 cells assessed as imatinib mesylate IC50 incubated for 48 hrs by MTT assay; format: functional, cell-based; conditions: LAMA-84, 48 h
LAMA-84 [16] = assay: Antiproliferative activity against human LAMA-84 cells expressing BCR/ABL assessed as cell growth inhibition; format: functional, cell-based; procedure, shortened: as §3
KU812 cell line [17] = assay: Induction of apoptosis in human KU812 cells assessed as upregulation of p21 Cip/WAF1 protein expression incubated for 6 hrs by Western blot analysis; format: functional, cell-based; procedure, shortened: as §1
KBM5 [18] = assay: Cytotoxicity against imatinib mesylate resistant human KBM5 cells expressing BCR/ABL T315I mutant assessed as cell growth inhibition; format: functional, cell-based
Procedure, shortened: (§6)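 Hematopoietic KBM5 cells ectopically expressing IM-sensitive wild-type or IM-resistant T315I BCR/ABL, dosed over a concentration range; growth measured by MTT assay; average IC50 from triplicate experiments.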

KYSE-150 cell line = assay: Cytotoxicity against human KYSE-150 cells assessed as cell growth inhibition incubated for 48 to 96 hrs by celltiter-flor reagent based fluorescence assay; format: functional
KU812 cell line [19] = assay: Induction of cell cycle arrest in human KU812 cells assessed as accumulation of cells at G2/M phase incubated for 2 to 8 hrs by RNase/PI staining based flow cytometry analysis (reference value: 35.7+/-[…]); format: functional; conditions: time 2-8 hrs
LAMA-84 [20] = assay: Antiproliferative activity against human LAMA-84 cells expressing BCR/ABL assessed as cell growth inhibition at 12 nM incubated for 48 hrs by MTT assay relative to control; format: functional; procedure, shortened: as §3
[21] = molecular target: Bcr/Abl fusion protein (Homo sapiens) (UniProt P00519+P11274); assay: Inhibition of BCR-ABL phospho-activation in human LAMA-84 cells at 100 nM incubated for 24 hrs by Western blot analysis; format: cell-based; procedure, shortened: as §5
KU812 cell line [22] = assay: Antiproliferative activity against human KU812 cells expressing BCR/ABL assessed as cell growth inhibition; format: functional, cell-based; procedure, shortened: as §3
LAMA-84 [23] = assay: Effect on total cofilin protein level in human LAMA-84 cells at 100 nM incubated for 24 hrs by Western blot analysis; format: functional, cell-based
KBM5 [24] = assay: Cytotoxicity against imatinib mesylate sensitive human KBM5 cells expressing wild type BCR/ABL assessed as cell growth inhibition; format: functional, cell-based; procedure, shortened: as §6
KU812 cell line [25] = assay: Induction of morphological changes in human KU812 cells expressing BCR/ABL assessed as multiple centrosome cells with failed cytokinesis at 100 nM incubated for 16 hrs by immunostaining based phase contrast microscopic analysis; format: functional, cell-based
Procedure, shortened: (§7)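 KU812 cells treated with 100 nM versus DMSO vehicle; shape examined by phase contrast microscopy with tubulin immunostaining, scoring elongation, multiple centrosomes and failed cytokinesis.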

LAMA-84 [26] = assay: Effect on total beta-catenin protein level in human LAMA-84 cells at 100 nM incubated for 24 hrs by Western blot analysis; format: functional, cell-based
LAMA-84 [27] = assay: Downregulation of phospho cofilin protein expression in human LAMA-84 cells at 100 nM incubated for 24 hrs by Western blot analysis; format: functional, cell-based
[28] = Cytotoxicity against human PBMC cells assessed as reduction in cell viability up to 1 uM incubated for 48 hrs by MTT assay; format: toxicity, cell-based
Procedure, shortened: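 Peripheral blood mononuclear cells isolated from healthy donors, exposed to compound up to 1 μM for 48 h; viability read by MTT assay; triplicate experiments.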

KU812 cell line [29] = assay: Induction of apoptosis in human KU812 cells assessed as upregulation of p21 Cip/WAF1 protein expression measured after 24 hrs by Western blot analysis; format: functional, cell-based; procedure, shortened: as §1
KU812 cell line [30] = assay: Induction of morphological changes in human KU812 cells assessed as elongated shape at 100 nM incubated for 16 hrs by immunostaining based phase contrast microscopic analysis; format: functional, cell-based; procedure, shortened: as §7
KU812 cell line [31] = assay: Induction of cell cycle arrest in human KU812 cells assessed as accumulation of cells at sub-G1 phase incubated for 2 to 8 hrs by RNase/PI staining based flow cytometry analysis relative to control; format: functional; conditions: time 2-8 hrs; procedure, shortened: as §4

Chain of Bcr/Abl fusion protein (Homo sapiens) (P00519 whole entry, looked up, the tested form may be a part): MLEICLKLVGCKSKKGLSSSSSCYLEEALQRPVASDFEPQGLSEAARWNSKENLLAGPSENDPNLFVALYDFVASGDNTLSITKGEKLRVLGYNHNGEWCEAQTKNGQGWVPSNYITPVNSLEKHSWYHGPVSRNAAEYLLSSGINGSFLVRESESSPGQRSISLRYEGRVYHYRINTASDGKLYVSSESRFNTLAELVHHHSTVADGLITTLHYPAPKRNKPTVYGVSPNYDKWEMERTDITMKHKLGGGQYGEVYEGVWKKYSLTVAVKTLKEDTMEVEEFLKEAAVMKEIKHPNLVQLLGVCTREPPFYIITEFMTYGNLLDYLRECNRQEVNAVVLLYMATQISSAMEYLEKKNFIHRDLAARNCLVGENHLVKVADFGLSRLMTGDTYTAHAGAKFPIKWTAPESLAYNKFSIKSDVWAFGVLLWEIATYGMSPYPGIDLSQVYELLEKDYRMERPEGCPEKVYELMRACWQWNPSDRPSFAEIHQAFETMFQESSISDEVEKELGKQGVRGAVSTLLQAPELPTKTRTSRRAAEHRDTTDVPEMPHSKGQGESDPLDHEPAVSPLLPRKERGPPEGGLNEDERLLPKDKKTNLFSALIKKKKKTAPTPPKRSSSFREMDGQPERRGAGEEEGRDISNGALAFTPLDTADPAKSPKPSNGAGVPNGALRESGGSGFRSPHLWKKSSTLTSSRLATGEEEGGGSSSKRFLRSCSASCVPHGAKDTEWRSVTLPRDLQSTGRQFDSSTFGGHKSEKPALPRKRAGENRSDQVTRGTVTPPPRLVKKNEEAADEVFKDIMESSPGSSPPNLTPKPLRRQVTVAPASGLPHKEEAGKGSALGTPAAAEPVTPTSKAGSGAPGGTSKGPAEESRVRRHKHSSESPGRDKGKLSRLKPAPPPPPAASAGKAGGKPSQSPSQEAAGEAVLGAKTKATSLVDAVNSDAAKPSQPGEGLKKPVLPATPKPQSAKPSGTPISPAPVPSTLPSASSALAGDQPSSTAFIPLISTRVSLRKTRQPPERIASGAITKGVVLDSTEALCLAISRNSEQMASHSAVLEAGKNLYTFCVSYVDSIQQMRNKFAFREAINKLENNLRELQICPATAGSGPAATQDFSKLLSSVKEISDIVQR
Chain of Bcr/Abl fusion protein (Homo sapiens) (P11274 whole entry, looked up, the tested form may be a part): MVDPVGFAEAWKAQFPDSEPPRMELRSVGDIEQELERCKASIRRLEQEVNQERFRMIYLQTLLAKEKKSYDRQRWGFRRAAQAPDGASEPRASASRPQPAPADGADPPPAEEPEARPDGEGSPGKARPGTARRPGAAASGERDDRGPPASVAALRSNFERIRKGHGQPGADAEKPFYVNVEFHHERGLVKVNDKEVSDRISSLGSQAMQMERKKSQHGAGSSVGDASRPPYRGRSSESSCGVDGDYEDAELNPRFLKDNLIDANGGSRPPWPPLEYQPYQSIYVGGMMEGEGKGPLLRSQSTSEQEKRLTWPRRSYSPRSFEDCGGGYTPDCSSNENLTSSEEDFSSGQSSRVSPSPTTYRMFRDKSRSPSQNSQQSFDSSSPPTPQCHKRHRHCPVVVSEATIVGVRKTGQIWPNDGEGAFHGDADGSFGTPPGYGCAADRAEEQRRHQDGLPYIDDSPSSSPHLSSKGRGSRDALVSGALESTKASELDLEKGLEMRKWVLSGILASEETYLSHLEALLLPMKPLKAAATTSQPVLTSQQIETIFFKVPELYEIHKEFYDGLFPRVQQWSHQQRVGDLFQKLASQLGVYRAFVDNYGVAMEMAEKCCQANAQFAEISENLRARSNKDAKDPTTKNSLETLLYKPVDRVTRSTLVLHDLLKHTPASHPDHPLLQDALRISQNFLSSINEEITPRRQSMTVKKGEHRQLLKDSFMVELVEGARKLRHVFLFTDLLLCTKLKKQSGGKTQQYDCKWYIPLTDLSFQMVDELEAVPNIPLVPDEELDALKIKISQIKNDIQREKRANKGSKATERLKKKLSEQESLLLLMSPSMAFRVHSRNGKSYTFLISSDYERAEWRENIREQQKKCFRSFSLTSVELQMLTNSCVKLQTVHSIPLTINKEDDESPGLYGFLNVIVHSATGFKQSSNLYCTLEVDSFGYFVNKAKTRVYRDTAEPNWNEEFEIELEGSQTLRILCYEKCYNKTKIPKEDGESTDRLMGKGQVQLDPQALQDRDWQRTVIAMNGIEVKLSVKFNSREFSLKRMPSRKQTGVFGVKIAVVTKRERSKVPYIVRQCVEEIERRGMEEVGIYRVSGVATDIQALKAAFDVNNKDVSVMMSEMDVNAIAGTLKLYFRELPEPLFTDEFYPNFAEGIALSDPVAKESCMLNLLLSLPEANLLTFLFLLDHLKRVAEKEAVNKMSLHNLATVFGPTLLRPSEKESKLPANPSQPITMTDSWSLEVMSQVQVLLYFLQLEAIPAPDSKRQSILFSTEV

Structure (SMILES): COc1cc(C(=O)c2cn(-c3ccccc3)cc2-c2ccc(F)cc2)cc(OC)c1OC
- IC50 (Tubulin): 760 nM
- inhibition (Tubulin (Homo sapiens)): 47%
- IC50 (MCF7): 78 nM

Structure (SMILES): COc1cc(C(=O)c2cn(-c3ccc(F)cc3)cc2-c2ccccc2)cc(OC)c1OC
- IC50 (Tubulin): 1300 nM
- IC50 (NCI/ADR-RES): 110 nM
- inhibition (Tubulin (Homo sapiens)): 62%
- IC50 (MCF7): 15 nM
- IC50 (OVCAR-8): 180 nM

Structure (SMILES): COc1cc(C(=O)c2cn(-c3ccccc3)cc2-c2cccc(F)c2)cc(OC)c1OC
- IC50 (Tubulin): 630 nM
- inhibition (Tubulin (Homo sapiens)): 53%
- IC50 (MCF7): 57 nM

Structure (SMILES): Cc1ccc(NC(=O)c2ccc(CN3CCN(C)CC3)cc2)cc1Nc1nccc(-c2cccnc2)n1 [IMATINIB MESYLATE]
- IC50 (LAMA-84 [1]): 100 nM
- IC50 (LAMA-84 [2]): 100 nM

Structure (SMILES): COc1cc(C(=O)c2cn(-c3ccc(C)cc3)cc2-c2ccccc2)cc(OC)c1OC
- IC50 (Tubulin): 880 nM
- inhibition (Tubulin (Homo sapiens)): 79%
- IC50 (MCF7): 30 nM

Structure (SMILES): COc1cc(C(=O)c2cn(-c3ccccc3)cc2-c2ccccc2F)cc(OC)c1OC
- IC50 (Tubulin): 580 nM
- inhibition (Tubulin (Homo sapiens)): 72%
- IC50 (MCF7): 30 nM

Structure (SMILES): COc1cc(C(=O)c2cn(-c3cccc(F)c3)cc2-c2ccccc2)cc(OC)c1OC
- IC50 (Tubulin): 2900 nM
- inhibition (Tubulin (Homo sapiens)): 42%
- IC50 (MCF7): 350 nM

Structure (SMILES): COc1cc(C(=O)c2cn(-c3ccccc3)cc2-c2ccc(N)cc2)cc(OC)c1OC
- Activity (KU812 cell line [3]): Active
- IC50 (HCT-116): 20 nM
- IC50 (HepG2): 46 nM
- Activity (KBM5 [4]): 58.2%
- Activity (KBM5 [5]): Active
- Activity (KBM5 [6]): 62.6%
- Activity (KU812 cell line [7]): 75.6%
- inhibition at 0.012 µM (KU812 cell line [8]): 50%
- Activity (KU812 cell line [9]): 11.4%
- Activity (KU812 cell line [10]): Tde
- Activity (KBM5 [11]): Active
- Activity (KU812 cell line [12]): Active
- Activity (LAMA-84 [13]): Active
- Activity (LAMA-84 [14]): Active
- IC50 (LAMA-84 [15]): < 10 nM
- inhibition (Tubulin (Homo sapiens)): 81%
- IC50 (LAMA-84 [16]): 14 nM
- Activity (KU812 cell line [17]): Active
- IC50 (KBM5 [18]): 18 nM
- IC50 (KYSE-150 cell line): 20 nM
- Activity (KU812 cell line [19]): 60.3%
- inhibition at 0.012 µM (LAMA-84 [20]): 50%
- inhibition [21]: inactive
- IC50 (KU812 cell line [22]): 12 nM
- Activity (LAMA-84 [23]): inactive
- IC50 (KBM5 [24]): 15 nM
- Activity (KU812 cell line [25]): Active
- Activity (LAMA-84 [26]): inactive
- Activity (LAMA-84 [27]): Active
- Activity [28]: Non-Toxic
- Activity (KU812 cell line [29]): inactive
- Activity (KU812 cell line [30]): Active
- Activity (KU812 cell line [31]): <10%
